Results from ChEMBL document CHEMBL4706564 (Eur J Med Chem, 2020).

How the values were obtained:
[1] = tested on: Marburgvirus; experiment: Antiviral activity against VSV-G pseudotyped MARV infected in human HeLa cells; assay type: functional, organism-based; settings: Orthomarburgvirus
[2] = tested on: Ebolavirus; experiment: Antiviral activity against VSV-G pseudotyped EBOV infected in human HeLa cells; assay type: functional, organism-based; settings: Orthoebolavirus
[3] = (§1) Cytotoxicity against human HEK293T cells incubated for 48 hrs by MTT assay; assay type: cell-based, HEK-293T; settings: HEK293T cells
Outline: (§2)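 HEK293T cells at 10⁵ cells/ml were added to two-fold compound dilutions in 10% DMEM and incubated 48 h at 37 °C, 5% CO2. MTT (5 mg/ml stock in PBS, 1/10 volume) was added for 2 h, and formazan was dissolved in DMSO before reading optical density. Each concentration was run in triplicate. CC50 was the concentration giving 50% cell death, or halving OD versus control.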

[4] = in vitro; settings: human, HEK293T cells
[5] = (§3) Cytotoxicity against African green monkey Vero cells assessed as reduction in cell survival incubated for 10 days by neutral red dye based colorimetric analysis; settings: chlorocebus sabaeus, Vero cells; time 10 day
Outline: (§4)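 Confluent Vero monolayers received six concentrations from 3-fold serial dilutions in DMEM of DMSO-dissolved compound, plus medium without virus. After 10 days at 37 °C, 5% CO2, cells were stained with neutral red and read at 490 nm. CC50 came from a 4-parameter fit, with at least 3 analyses per compound.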

[6] = cells; assay type: cell-based, Ebolavirus, HEK293T; settings: Orthoebolavirus, Mayinga, HEK-293T
[7] = tested on: Marburgvirus; experiment: Antiviral activity against MARV Popp infected in African green monkey Vero cells assessed as inhibition of viral infection by measuring reduction in virus-induced cytotoxicity incubated for 10 days by neutral red dye based colorimetric analysis; assay type: functional, organism-based; settings: vero
[8] = tested on: Zaire ebolavirus; experiment: Antiviral activity against Zaire ebolavirus infected in African green monkey Vero cells assessed as inhibition of viral infection by measuring […] incubated for 10 days by neutral red dye based colorimetric analysis; assay type: functional, organism-based
[9] = cells; assay type: cell-based, HEK293T; settings: Vesicular stomatitis virus, HEK-293T
[10] = tested on: Influenza A virus; experiment: Antiviral activity against Influenza A virus (H1N1); assay type: functional, organism-based
[11] = tested on: HEK-293T; experiment: as §1; assay type: cell-based; settings: hek-293t, 48 h; outline: as §2
[12] = tested on: Vero; experiment: as §3; settings: chlorocebus sabaeus, vero, 240 h; time 10 day; outline: as §4
[13] = Acute toxicity in ig dosed ICR mouse; assay type: organism-based; settings: in vivo, po
Outline: (§5)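 Outbred ICR mice, randomised into groups of 2. Each group got a single oral gavage dose of 1.08, […], 0.27 or 0.14 g/kg, given as a suspension in 10% DMSO in water at 0.1 mL/10 g. Controls received solvent only. Survival was recorded over 7 days.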

[14] = Acute toxicity in ICR mouse assessed as animal death at 0.14 to 1.08 g/kg, ig and measured for 7 days; settings: in vivo, po, 168 h, dose 0.14-1.08 g/Kg, time 7 day; outline: as §5
[15] = tested on: Ebolavirus; experiment: Antiviral activity against eGFP-positive VSV-G pseudotyped EBOV infected in human U2OS cells assessed as reduction in virus entry cells pre-incubed with compound for 1 hr followed by viral infection and measured after 12 to 14 hrs by fluorescence microscopic analysis; assay type: functional, organism-based; settings: Orthoebolavirus

`N#Cc1c(NCCN)nc(-c2ccccc2)c2c1CCCC2` showed an IC50 [1] of 6.2 µM and an IC50 [2] of 24.4 µM.

Compound `O=[N+]([O-])c1cc(S(=O)(=O)NCCN2CCOCC2)ccc1Sc1nnnn1-c1ccccc1` has an IC50 [1] of 12.9 µM and an IC50 [2] of 1.9 µM.

In the case of `CC1(C)[C@H]2CC[C@]1(C)[C@H](OC(=O)CCN1CCOCC1)C2`, the CC50 at 48 h [3] is reported as 305 µM, the selectivity ratio [4] is reported as 36 and the CC50 at 240 h [5] is reported as 122 µM. For the same compound, the IC50 [6] was 8.5 µM, the IC50 [7] was “Not Active” and the IC50 ([8]; vero) was “Not Active”. For the same compound, the IC50 [9] was 320 µM and the IC50 [10] was 12.2 µM.

With `CN1CCN(CCC(=O)O[C@@H]2C[C@@H]3CC[C@@]2(C)C3(C)C)CC1` the CC50 at 48 h [3] was 282 µM, the selectivity ratio [4] was 870 and the CC50 at 240 h [5] was 61.4 µM. The IC50 [6] was 0.3 µM, the IC50 [7] was “Not Active” and the IC50 ([8]; vero) was “Not Active”. It also gave an IC50 [9] of 173 µM and an IC50 [10] of 1.9 µM.

Work on `CC1(C)[C@H]2CC[C@]1(C)[C@H](OC(=O)CCN1CCCCC1)C2` yielded a CC50 [11] of 290 µM, a CC50 at 240 h [5] of 443 µM and an IC50 ([7]; read-out: IC50) of 3.7 µM. It also gave an IC50 ([8]; vero, read-out: IC50) of 47.5 µM, an IC50 [9] of 93 µM and an IC50 [10] of 7.8 µM.

`CC1CCN(CCC(=O)O[C@@H]2C[C@@H]3CC[C@@]2(C)C3(C)C)CC1` [listing 1 of 2 here] gave a CC50 [11] of 280 µM, a CC50 [12] of 69.3 µM and an IC50 [6] of 0.3 µM. It also gave an IC50 ([7]; read-out: IC50) of 2.2 µM, an IC50 ([8]; Zaire ebolavirus, Vero, 240 h, read-out: IC50) of 54.3 µM and an IC50 [10] of 15.3 µM.

Work on `CC1(C)[C@H]2CC[C@]1(C)[C@H](OC(=O)CCN1CCCCC1)C2.Cl` yielded a CC50 [11] of 87 µM, a CC50 [12] of 279 µM and an LD50 [13] of over 1000 mg/kg. For the same compound, the Activity [14] was “Non-Toxic”, the IC50 ([7]; read-out: IC50) was 18.1 µM and the IC50 ([8]; vero, read-out: IC50) was 9.1 µM.

With `CCCNC(=O)[C@@H]1O[C@H]1C(=O)N[C@@H](Cc1ccc(C)cc1)C(=O)N[C@H](C(=O)N1CCN(Cc2ccccc2)CC1)c1ccccc1` the IC50 [15] was 0.07 µM.

Work on `CC1CCN(CCC(=O)O[C@@H]2C[C@@H]3CC[C@@]2(C)C3(C)C)CC1` [listing 2 of 2 here] yielded a CC50 [11] of 69.8 µM, a CC50 [12] of 144 µM and an IC50 ([7]; read-out: IC50) of 5.7 µM. The IC50 ([8]; vero, read-out: IC50) was 64.7 µM.
